Hits are enriched below; roughly 2.3% of the tested compounds scored in any of these assays.
NR2E3 ag-1: NR2E3 (human) agonism; GST-NR2E3/biotin-RetCOR TR-FRET, 1536-well; inhibition of corepressor binding, % at 4.78 µM; hit rate 0.12% among 320,000;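 active = percent inhibition above the cutoff of mean plus 3 SD of all tested compounds, set per screening campaign, cut at about 20% in these data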;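 note: 0% = DMSO wells and 100% = biotin wells as full block of FRET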
Target sequence (Q9Y5X4 whole entry, looked up): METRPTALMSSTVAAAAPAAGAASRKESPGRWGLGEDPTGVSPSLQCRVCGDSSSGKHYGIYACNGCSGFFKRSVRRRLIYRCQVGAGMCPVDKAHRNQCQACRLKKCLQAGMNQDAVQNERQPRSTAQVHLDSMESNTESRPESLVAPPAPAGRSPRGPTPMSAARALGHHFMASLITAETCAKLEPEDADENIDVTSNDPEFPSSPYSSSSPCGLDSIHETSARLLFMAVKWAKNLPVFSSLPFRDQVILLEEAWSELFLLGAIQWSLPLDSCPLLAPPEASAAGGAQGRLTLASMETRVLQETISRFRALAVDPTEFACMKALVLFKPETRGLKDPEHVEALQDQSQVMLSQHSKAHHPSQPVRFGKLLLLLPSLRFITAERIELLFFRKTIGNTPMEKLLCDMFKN
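system = GST-tagged NR2E3 plus biotinylated RetCOR corepressor | input = 1.35 nM GST-NR2E3 | also added = 7 nM biotin-RetCOR | schedule = 5 h incubation at 4 °C | measured by = TR-FRET with europium anti-GST and streptavidin-D2, 340 nm excitation | read-out = percent loss of FRET ratio relative to control wells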
NR2E3 ag-2: agonists of human NR2E3 nuclear receptor. Q9Y5X4. CHO-S Gal4-NCOR/VP16-NR2E3 two-hybrid, luciferase. inhibition of corepressor binding, % at 3.98 µM. hit rate 0.35% among 360,000. AID 602229;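 active = inhibition above the mean of all tested compounds plus 3 SD, cut at about 70% in these data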;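 note: 0% = DMSO with NR2E3 transfected cells and 100% = cells lacking NR2E3 construct; higher means lower luciferase signal from less NR2E3 corepressor binding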
GalR3 antag: blocks the human galanin receptor 3; AID 651719; hit rate 0.44% among 360,000; inhibition, % at 3 µM; HEK293 GalR3-CNG cAMP membrane potential fluorescence; galR3 body fused to GalR1 C-terminus;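 active = inhibition above the screen-wide average plus 3 SD, cut at about 13% in these data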;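 note: forskolin and galanin both at EC90 stimulate the cells; cAMP rise reported by CNG channel membrane potential dye signal; 0% = forskolin plus galanin with DMSO and 100% = forskolin alone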
CHT inh: human CHT choline transport inhibition. CHT-expressing cells, membrane potential dye, choline response; hits give low values. Q9GZV3. hit rate 0.86% among 310,000. AID 488975. B-score at 10 µM;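 active = B-score over 3 SD under the library average, and starting fluorescence ratio not unusually high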;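 note: choline stimulus applied at its EC90 after an EC20 pre-addition; B-score computed on integrated fluorescence ratio after choline addition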
CHT allo act: human CHT allosteric activation; CHT-expressing cells, membrane potential dye, choline EC20; hits give high values; LV-AA mutant CHT in HEK293 cells; B-score at 10 µM; hit rate 0.49% among 310,000; AID 488977;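 active = initial fluorescence not abnormally high and integrated response B-score, plate-corrected, over 3 SD above library mean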
NR2F2 inh: NR2F2 (human) inhibition, primary screen | hit rate 0.7% among 370,000 | AID 686940 | P24468 | inhibition, % at 8.6 µM | HEK293T NGFI-A luciferase reporter, luminescence;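 active = inhibition above a per-plate cutoff, mean inhibition of test wells between control levels plus 3 SD, cut at about 38% in these data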;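 note: cells cotransfected with COUP-TFII expression vector driving the NGFI-A reporter; 0% = median of COUP-TF2 test wells and 100% = reporter-only cells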
GalR3 conf: confirmation of human galanin receptor 3 antagonists; HEK293 GalR3 CNG cAMP biosensor, membrane potential fluorescence; galR3 fused to GalR1 carboxy tail; challenged with forskolin and galanin at EC90; inhibition, % at 3 µM; shares compounds with GalR3 antag; AID 652245; hit rate 59% among 1,600;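 active = inhibition above the primary screen's cutoff, the mean inhibition of all screened compounds plus 3 SD, cut at about 13% in these data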;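 note: 0% = forskolin plus galanin and 100% = forskolin alone with DMSO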
CNG parental: counter-screen for GalR3 antagonists: nonspecific agonists in parental HEK-CNG cells; shares compounds with GalR3 antag; hit rate 10% among 1,600; activation, % at 3 µM; HEK293-CNG parental cells, cAMP membrane potential fluorescence; normalised: DMSO wells 0%, forskolin wells 100%; AID 652268; in the data active = activation above about 1.3%
* = called active by the depositor; i = inactive; / = no result given.

SMILES	NR2E3 ag-1	NR2E3 ag-2	GalR3 antag	CHT inh	CHT allo act	NR2F2 inh	GalR3 conf	CNG parental
O=C(C(=O)N1CCN(c2ccc(F)cc2)CC1)N1CCCCC1	1	15	18*	i	i	-2	1	0
COc1ccccc1CNC(=O)NC1CCN(CC(=O)Nc2ccc3c(c2)OCCO3)CC1	/	/	/	/	/	3	/	/
Cc1ccc(-c2nnc(COC(=O)c3cc(=O)[nH]c4ccccc34)o2)cc1	3	-1	13*	i	i	8	1	0
CN1C2=NC(c3ccccc3)CC(=O)N2/C(=C\c2ccccc2)C1c1ccccc1C(F)(F)F (stereo not given)	/	/	/	/	/	8	/	/
COC(=O)[C@]12C[C@H](CC(=O)NCc3cccs3)C(=O)N(CCc3ccc(OC)c(OC)c3)C1=C[C@H](C1CCCC1)O[C@@H]2C	/	/	/	/	/	-3	/	/
CCc1nc2ccc(C(=O)Nc3ccc(OC)c(OC)c3)cn2c1N(CC)CCOC	/	-15	13*	/	/	-1	7	0
C=CCN(CC=C)C(=O)COC(=O)c1ccc(Sc2ncn[nH]2)c([N+](=O)[O-])c1	0	-23	13*	i	i	1	5	0
COC1=C[C@H](C(=O)NCc2ccccc2)[C@H](C)[C@@H](c2ccccc2)CC1=O	/	/	/	/	/	4	/	/
CSc1nsc2nc(=O)c(/C=C3\C(C)=Nc4ccccc43)c(N)n12	/	-60	13*	/	/	-21	3	0
CC(=O)/C(=N/Nc1ccccc1Cl)Sc1nnc(C(O)c2ccccc2)n1-c1ccccc1 (stereo not given)	-3	-15	0	i	i	13	/	/
Cc1ccc(CNC(=O)c2ccc(N3CCC4(CC3)CC(c3cccc(Br)c3)=NO4)c(NC(=O)c3ccccc3)c2)cc1	3	-3	14*	i	i	-53	23*	1
CCn1c(C)c(C(C)=O)c(N2CCN(c3ccccc3)CC2)nc1=S	2	-3	42*	i	i	12	3	0
Cc1ccc(OCC(=O)Nc2cc(S(=O)(=O)N3CCCCC3)ccc2C)c([N+](=O)[O-])n1	-2	-15	13*	i	i	21	0	0
Cc1nc2scc(-c3ccccc3)c2c(=O)n1N=C1C=CC(=O)C=C1	/	/	15*	/	/	-17	24*	0
O=C(N/N=C(\c1ccccc1)c1cccnc1)c1cccc(F)c1	2	32	42*	i	i	-23	38*	0
Cc1c(C(=O)NN)sc(-c2ccccc2)c1C#N	1	0	16*	i	i	9	1	0
COc1cc(NC(=O)COc2cccc(C)c2C)ccc1NC(=O)c1ccco1	0	-1	14*	i	i	3	6	1
CCOC(=O)c1c(C)c2c(n1C)CCC/C2=N\O	-1	-6	66*	i	i	-33	32*	0
Cc1nn(-c2ccccc2)c2sc(C(=O)NC3CCCC3)cc12	/	/	/	/	/	14	/	/
Cn1c(=O)c2cc(S(=O)(=O)N3CCN(c4ccccc4Cl)CC3)ccc2n(C)c1=O	/	/	/	/	/	0	/	/
CN(CCO)c1cc(Sc2nc3ccccc3s2)c2nonc2c1[N+](=O)[O-]	7	33	28*	i	i	19	51*	1
COc1cccc(Cn2c(NCc3ccccn3)nc3c2c(=O)n(C)c(=O)n3C)c1	/	/	14*	/	/	-1	10	0
O=C(NCc1ccccc1)C1CCCN(c2ncnc3c2nc2n3CCCCC2)C1 (stereo not given)	1	-6	-5	i	i	6	/	/
C=CCN1[C@@H](C)COc2cc(N3CCSCC3)ccc2S1(=O)=O	/	/	/	/	/	-1	/	/
COc1ccc(NC(=O)c2cc3c(C)nn(-c4ccccc4)c3s2)cc1	/	/	/	/	/	-2	/	/
SMILES	NR2E3 ag-1	NR2E3 ag-2	GalR3 antag	CHT inh	CHT allo act	NR2F2 inh	GalR3 conf	CNG parental
CCOc1ccccc1OCC(=O)N/N=C(\C)Cc1ccc(OC)cc1	3	13	22*	i	i	-48	-2	1
CCOC(=O)CCN(c1ccccc1)S(=O)(=O)c1ccc(-c2ccc(=O)[nH]n2)s1	1	14	33*	i	i	-4	57*	0
C=CCN(CC#CCN(C)C(=O)c1cccn1C(=O)OC(C)(C)C)Cc1ccc(OC)cc1OC	/	/	/	/	/	-3	/	/
CC(=O)N(Cc1c(C#N)c2ccccc2n1C)c1ccccc1	-2	-8	0	i	i	5	/	/
O=[N+]([O-])c1c(Nc2ccc(O)cc2)cc(Cl)c2nonc12	-1	22	58*	i	i	15	51*	0
COc1ccc(-c2nc(C#N)c(NCc3ccc(F)cc3)o2)cc1OC	1	-6	13*	i	i	7	25*	0
Cc1cccc2cccnc12	3	-8	4	/	/	-9	/	/
CCn1cc(/C=C(\NC(=O)c2ccccc2Cl)C(=O)N2CCOCC2)c2ccccc21	-2	-16	0	i	i	8	/	/
CCCc1ccc(O)c(N=Cc2cc(Br)cc(OCC)c2O)c1	-2	-41	16*	i	i	8	5	0
CC1(C)CC(=O)C2=C(C1)NC1=C(C(=O)c3ccccc31)C2c1ccc(O)cc1 (stereo not given)	-5	-3	34*	i	i	1	60*	-1
C[C@@H]1[C@@H](Sc2ccccc2)CC(=O)O[C@@H]1c1ccc(-c2ccccc2)cc1	4	-2	-4	i	i	7	/	/
Cc1cccc(C)c1OCCn1nc(C(=O)O)c2ccccc2c1=O	6	-9	16*	i	i	-14	24*	0
CC(C)n1c(=S)[nH]c2scc(-c3cccs3)c2c1=O	0	19	13*	i	i	-18	2	0
O=C(COc1cccc2cccnc12)N/N=C1\SCC(=O)N1CCc1ccccc1	-3	-5	-6	i	i	-5	/	/
COCCOC(=O)c1c(NC(=O)CN2c3ccccc3CC2C)sc(C(N)=O)c1C (stereo not given)	-1	-21	17*	i	i	21	10	1
COc1ccc(NS(=O)(=O)c2ccc(NC(=O)c3ccc(N(C)S(C)(=O)=O)cc3)cc2)c(OC)c1	2	-40	99*	i	i	31	107*	-1
